Lmaj promast – Leishmania major promastigote growth inhibition; inhibition, % at 10 µM; 9% of 200,000 active; AID 1063; Leishmania major promastigotes, resazurin fluorescence viability;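 note: promastigotes grown with compound for 44 hours at 28 °C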
Diaphorase inh – inhibits diaphorase or chemically oxidizes, flagging diaphorase assay artifacts. diaphorase resazurin-to-resorufin fluorescence, NADH, 16 min; bacterial (C. kluyveri) enzyme, not human. inhibition, % at 20 µM. 0.69% of 190,000 active. AID 1217;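 active = primary screen inhibition at 20 µM above a set limit, cut at about 50% in these data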;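 note: plate controls were DMSO with full reaction for no effect and wells lacking NADH for full effect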
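material = Clostridium kluyveri diaphorase enzyme | amount = 0.14 U/mL diaphorase, enzyme working solution | schedule = incubation 16 min, room temperature | detection = fluorescence of resorufin formed from resazurin, Ex 544/Em 590 nm | benchmarks = positive control minus NADH, DMSO neutral control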
WT yeast gro inh – growth inhibition of WT yeast, mitochondrial fusion screen | mitochondrial fusion phenotypic screen, WT strain | inhibition, % at 10 µM | 2.1% of 190,000 active | AID 1362; in the data active = inhibition above about 58%; tested in S. cerevisiae
G6PDH counter – L. mesenteroides G6PDH inhibition counter-screen. Purified L. mesenteroides G6PDH, diaphorase/resazurin coupled fluorescence, 45 min. 0.12% of 200,000 active. AID 1020. inhibition, % at 5 µM
Diaphorase act – counter-screen for diaphorase-based assays: diaphorase activators and chemical reducers. activation factor at 20 µM. 0.005% of 190,000 active. Diaphorase/resazurin coupled assay, resorufin fluorescence, 16 min; stronger effect = higher value; 1 = vehicle wells, 0 = NADH-free wells;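 active = diaphorase activity raised at least twofold by the compound at 20 µM; inactive = activation factor below 2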
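Material: purified diaphorase enzyme from Clostridium kluyveri; Also added: 0.114 mM NADH and 0.1 mM resazurin, final amounts; Doses: single compound dose of 20 µM, 1% DMSO final; Times: 16 min enzyme reaction, ambient temperature; Detection: resorufin fluorescence, excitation 544 nm, emission 590 nm; Measure: increased resorufin signal from activators or reducing compounds.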
* marks the source's active call; other numbers are inactive results. The list is not random: actives were taken first. Their share in the collection is about 11%. Cut-off read from the data, not from the text of the source, unless noted: active = inhibition above about 50%; inactive = the rest.

SMILES | Lmaj promast | Diaphorase inh | WT yeast gro inh | G6PDH counter | Diaphorase act
O=C(C1CCC1)N1CCc2cc(S(=O)(=O)NCCN3CCN(c4ccccc4F)CC3)ccc21 | 9 | 14 | 7 | 2 | 0.9
Nc1nc(F)cc(NCc2ccccc2)n1 | -3 | 10 | -30 | 3 | 0.9
CN(C)CC/C=C1/c2cc(F)ccc2CSc2ccc(F)cc21 | 99* | 14 | 6 | 9 | 0.9
COc1cc(CNc2ccc(O)cc2)cc(Br)c1OCc1ccccc1F | 4 | 38 | 13 | -17 | 0.6
Cc1ccc(-c2nn3c(C)nnc3c3ccccc23)cc1S(=O)(=O)N(C)CCO | 1 | 3 | 10 | 8 | 1
Cc1oc2c(cc(NS(=O)(=O)c3ccc4c5c(cccc35)C(=O)N4)c3ccccc32)c1C(=O)OC(C)C | 58* | 31 | -8 | 17 | 0.7
COC(C(=O)NNC(=O)CCc1ccccc1)c1ccccc1 (stereo not drawn) | -4 | 5 | -16 | 2 | 0.9
CC(=O)c1c(C)[nH]c(C(=O)OCC(=O)Nc2cc(S(=O)(=O)N3CCCC3)ccc2Cl)c1C | 72* | 10 | -9 | -41 | 0.9
CCC(CC)c1nnc(NC(=O)Oc2ccccc2)s1 | -1 | -12 | 11 | 8 | 1.1
Cc1ccccc1NC(=O)C(C)O/N=C/c1cccc([N+](=O)[O-])c1 (stereo not drawn) | 66* | 14 | 2 | 0 | 0.9
Clc1ccc(CN=C2Nc3ccccc3CS2)cc1 | 18 | 3 | 2 | 2 | 1
COc1ccc(/C=C/C=N/NC(=O)COc2ccc(OC)cc2)cc1 | -5 | 2 | -13 | 0 | 1
CNS(=O)(=O)c1cnccc1N1CCN(c2cccc(C(F)(F)F)c2)CC1 | 99* | 16 | -27 | 11 | 0.8
O=C(CCC1CCCC1)N1CCC(N2CCN(c3ccccc3)CC2)CC1 | 93* | 19 | 17 | 19 | 0.8
COc1ccc(CCC(=O)N2CCN(C3CCCCC3)CC2)cc1 | 56* | 6 | -12 | 0 | 0.9
CCCCc1ccc(/C=C2\C(=O)c3ccccc3C(O)=C2C(=O)OCC)cc1 | 12 | 43 | 72* | -10 | 0.6
O=C(CSc1ccc(-c2ccco2)nn1)N1CCCC1 | 1 | 24 | -12 | 2 | 0.8
COc1cc(C)c(Cl)cc1S(=O)(=O)NCCN1CCOCC1 | -3 | -2 | 14 | 0 | 1
CCCCOc1ccc(C(=O)N/N=C/c2ccc(OCCN3CCCCC3)c(OC)c2)cc1 | 100* | -10 | 15 | -2 | 1.1
COc1ccc(C2NC(=O)c3sc4nc(C)c(C(C)=O)c(-c5ccc(Cl)cc5)c4c3N2)cc1 (stereo not drawn) | -2 | 6 | -9 | 1 | 0.9
NNC(=O)c1cccc(COc2ccc3c(c2)CCC3)c1 | 1 | 6 | 81* | 6 | 0.9
O=C(NCc1nc2ccccc2[nH]1)c1cccs1 | 0 | 17 | 15 | -14 | 0.8
CCCn1c2c(c(O)c(C(=O)Nc3nccs3)c1=O)CCCC2 | 4 | 26 | 76* | -4 | 0.7
CCOC(=O)c1ccc(NC(=O)/C=C/c2cccs2)cc1 | 14 | 16 | 20 | 2 | 0.8
COc1ccccc1/C=C/C=N/N1CCN(Cc2ccc(Cl)cc2)CC1 | 85* | 18 | 42 | 14 | 0.8
SMILES | Lmaj promast | Diaphorase inh | WT yeast gro inh | G6PDH counter | Diaphorase act
CC(=O)N1CCC(N(C(=O)Nc2ccc(C)c(C)c2)C2CCCC2)CC1 | -5 | 12 | 3 | -16 | 0.9
CC(C)(C)C1CCC(=NNC(=O)C(=O)NC2CCCCC2)CC1 (stereo not drawn) | 17 | 8 | -9 | 9 | 0.9
COc1ccc(N(CC(=O)NCCSC2CCCCC2)S(C)(=O)=O)c(OC)c1 | -8 | 5 | -4 | 14 | 0.9
Cc1cc(S(=O)(=O)Nc2ccc(F)cc2)c(C)s1 | 23 | 9 | 4 | -2 | 0.9
Cc1cccc(-n2cc(CN3CCN(Cc4nccn4C)CC3)c(-c3cccc(F)c3)n2)c1 | 90* | 4 | 86* | 21 | 1
O=C1NC(=S)N/C1=C\c1ccc(N2CCOCC2)cc1 | 2 | -3 | 13 | 3 | 1
O=C(NCc1cccnc1)C(=O)NCC1CCCO1 (stereo not drawn) | -7 | 4 | -6 | 7 | 1
Cc1ccc(Cl)cc1N1CCN(CC(=O)Nc2ccc(CN3CCCCC3)cc2)CC1 | 98* | 14 | 45 | 2 | 0.9
O=C(CCl)c1ccc2c(c1)CCN2C(=O)C1CC1 | 100* | -20 | 14 | 10 | 1.2
Cc1cc(C)n2nc(SCC(=O)N(C)c3c(N)n(Cc4ccccc4)c(=O)[nH]c3=O)nc2n1 | -7 | 8 | -5 | 6 | 0.9
Cc1nc2cc(N3CCCCC3)c(NC(=O)c3ccncc3)cc2c(=O)n1Cc1ccc(Cl)cc1 | 11 | 3 | 3 | -2 | 1
Cc1ccc2nc(-c3cccnc3)c(Nc3ccccc3C)n2c1 | 24 | 17 | -11 | -3 | 0.8
O=S(=O)(c1cccc2cccnc12)N1CCc2ccccc21 | 1 | 14 | 12 | 12 | 0.9
CSc1ccccc1NC(=O)CSc1nnnn1-c1ccccc1SC | 67* | 16 | 5 | 0 | 0.8
O=C(Oc1c(Cl)cc(Cl)c2cccnc12)c1cccs1 | 17 | 18 | 60* | 11 | 0.8
Cc1nn(Cc2c(Cl)cccc2Cl)c(C)c1NC(=O)c1cn(-c2ccccc2)nc1-c1ccccc1 | 83* | -3 | 7 | 5 | 1
CCc1ccc2[nH]c(=O)c(CN(CCCN3CCOCC3)C(=O)Nc3cccc(Cl)c3)cc2c1 | 84* | 16 | -1 | 1 | 0.8
Nc1c(-c2ccccc2)c(CSc2nc3ccccc3[nH]2)nn1-c1cccc(Cl)c1 | 98* | 3 | 71* | 17 | 1
COC(=O)c1[nH]nc(C(=O)OC(C)(C)C)c1-c1ccccc1 | 1 | 5 | 7 | 2 | 0.9
CS(=O)(=O)N1CCc2cc(-c3csc(NC(=O)C(c4ccccc4)c4ccccc4)n3)ccc21 | 94* | 0 | -19 | 7 | 1
O=C(NNC(=S)NC1CCCCC1)c1sc2ccccc2c1Cl | -6 | -18 | 8 | 9 | 1.2
